Measured values from ChEMBL document CHEMBL3792381, “Amine-free melanin-concentrating hormone receptor 1 antagonists: Novel 1-(1H-benzimidazol-6-yl)pyridin-2(1H)-one derivatives and design to avoid CYP3A4 time-dependent inhibition” (Bioorg Med Chem, 2016).
Values after ≈ are worked out from the molar mass of the structure shown. Active and inactive are the calls of the source. The calls are words filed in the database; no cut-off is given here.

Columns and labels:
[1] = Oral bioavailability in Sprague-Dawley rat plasma at 1 mg/kg administered through cassette dosing by LC/MS/MS analysis; assay type: ADME, organism-based
Outline: (§1)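 Male SD rats (eight weeks old), fed, cassette-dosed iv at 0.1 mg/kg or orally at 1 mg/kg as a suspension in 0.5% methylcellulose; n = 3. Plasma obtained by centrifugation of blood, deproteinized with acetonitrile, and measured by LC/MS/MS. AUC covers 0–8 h. Bioavailability, total clearance and Vss are derived from the iv and po data.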

[2] = biological target: T1, Melanin-concentrating hormone receptor 1 (Homo sapiens, UniProt Q99705); experiment: Antagonist activity at human MCHR1 expressed in CHO cells assessed as change in MCH(4 to 19)-stimulated Ca2+ concentration by Ca2+ mobilization assay; assay type: functional, cell-based
Outline: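 CHO dhfr− cells stably transfected with human MCHR1 (clone 4), seeded at 20000 cells/well and cultured about 24 h. Loaded with Fluo4 calcium dye for 30 min at 37 °C. Test compound in 10 mM HEPES pH 7.4 buffer with 0.1% BSA added, then MCH(4–19) at 2 nM final. Fluorescence read every 2 s; inhibition rate (%) taken relative to ligand-alone and DMSO-alone wells.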

[3] = Total clearance in Sprague-Dawley rat plasma at 0.1 mg/kg, iv administered through cassette dosing by LC/MS/MS analysis; assay type: ADME, organism-based; outline: as §1
[4] = Volume of distribution in steady state in Sprague-Dawley rat plasma at 0.1 mg/kg, iv administered through cassette dosing by LC/MS/MS analysis; assay type: ADME, organism-based; conditions: read-out: Vdss; outline: as §1
[5] = Cmax in Sprague-Dawley rat at 1 mg/kg, po administered through cassette dosing by LC/MS/MS analysis; assay type: ADME, organism-based; set-up: dose 1 mg/kg, route oral; conditions: in vivo; outline: as §1
[6] = Tmax in Sprague-Dawley rat plasma at 1 mg/kg, po administered through cassette dosing by LC/MS/MS analysis; assay type: ADME, organism-based; outline: as §1
[7] = AUC( 0 to 8 hrs) Sprague-Dawley rat plasma at 1 mg/kg, po administered through cassette dosing by LC/MS/MS analysis; assay type: ADME, organism-based; set-up: dose 1 mg/kg, time < 8 hr, route oral; outline: as §1
Rattus norvegicus [8] = experiment: Anorectic effect in DIO-F344/Jcl rat assessed as inhibition of food intake at 3 mg/kg, po administered 2 hrs before onset of dark period for 2 days; assay type: functional; set-up: scale not given: the % may be the effect or the level left
Outline: (§2)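 Male DIO-F344/Jcl rats, 45 weeks old, on high-fat diet from 5 weeks of age, singly housed on powdered high-fat diet and habituated to oral dosing with tap water. Grouped by day-0 food intake and body weight. Dosed orally once daily, suspended in 0.5% methylcellulose at 2 mL/kg, 2 h before dark onset, for 2 days; n = 6. Cumulative 2-day food intake is expressed relative to the vehicle group.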

Rattus norvegicus [9] = experiment: Anorectic effect in DIO-F344/Jcl rat assessed as inhibition of food intake at 10 mg/kg, po administered 2 hrs before onset of dark period for 2 days; assay type: functional; set-up: scale not given: the % may be the effect or the level left; outline: as §2
Rattus norvegicus [10] = experiment: Anorectic effect in orally dosed DIO-F344/Jcl rat assessed as inhibition of food intake administered 2 hrs before onset of dark period for 2 days; assay type: functional, organism-based; outline: as §2
Rattus norvegicus [11] = experiment: Antiobesity activity in DIO-F344/Jcl rat assessed as reduction in body weight at 3 mg/kg, po dosed for 2 weeks and measured every 2 or 3 days relative to vehicle control; assay type: functional; set-up: scale not given: the % may be the effect or the level left
Outline: (§3)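 DIO-F344 rats, 41 weeks old, habituated and grouped as for the 2-day study. Dosed orally once daily for 2 weeks in 0.5% methylcellulose at 2 mL/kg, 1–3 h before dark onset, after weighing; n = 5 or 6. Food intake measured every 2 or 3 days; body weight change expressed as percent of initial weight; sibutramine was the positive control.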

Rattus norvegicus [12] = experiment: Antiobesity activity in DIO-F344/Jcl rat assessed as reduction in body weight at 10 mg/kg, po dosed for 2 weeks and measured every 2 or 3 days relative to vehicle control; assay type: functional; set-up: scale not given: the % may be the effect or the level left; outline: as §3
Rattus norvegicus [13] = experiment: Anorectic effect in DIO-F344/Jcl rat assessed as cumulative food intake at 3 mg/kg, po dosed for 2 weeks and measured every 2 or 3 days relative to vehicle control; assay type: functional; outline: as §3
Rattus norvegicus [14] = experiment: Anorectic effect in DIO-F344/Jcl rat assessed as cumulative food intake at 10 mg/kg, po dosed for 2 weeks and measured every 2 or 3 days relative to vehicle control; assay type: functional; outline: as §3
[15] = Solubility of compound at pH 6.8; assay type: physicochemical; conditions: buffer
Plasma = experiment: Free plasma concentration in DIO-F344/Jcl rat at 10 mg/kg, po; assay type: ADME, organism-based; conditions: in vivo
Outline: (§4)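 Trough plasma concentration taken in the 2-week repeated oral dosing study in DIO-F344 rats. Unbound concentration obtained from total concentration and the unbound fraction in DIO rat plasma.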

[16] = Fraction unbound in po dosed DIO-F344/Jcl rat plasma; assay type: ADME, organism-based
Rattus norvegicus [17] = experiment: Trough plasma concentration in DIO-F344/Jcl rat at 10 mg/kg, po; assay type: ADME, organism-based; conditions: in vivo, read-out: Cmin; outline: as §4
[18] = Ratio of drug level in brain to plasma in po dosed DIO-F344/Jcl rat; assay type: ADME, organism-based; conditions: brain and plasma, read-out: BPR
Mus musculus [19] = experiment: Antiobesity activity in MCHR1-deficient mouse assessed as reduction in body weight at 10 and 30 mg/kg, po dosed for 3 days; assay type: functional, organism-based
Outline: (§5)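 Male MCHR1-deficient and wild-type littermate mice, 27 weeks old, on high-fat diet from 7 weeks of age, housed individually and acclimated to tap-water dosing. Grouped by food intake from day −4 to day −1 and by day −1 body weight. Dosed orally once daily for 3 days in 0.5% methylcellulose at 10 mL/kg; n = 6. Body weight change and cumulative food intake measured over the 3 days.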

Mus musculus [20] = experiment: Antiobesity activity in wild-type litter mate mouse assessed as reduction in body weight at 10 and 30 mg/kg, po dosed for 3 days; assay type: functional, organism-based; outline: as §5
Mus musculus [21] = experiment: Anorectic effect in MCHR1-deficient mouse assessed as reduction in food intake at 10 and 30 mg/kg, po dosed for 3 days; assay type: functional, organism-based; outline: as §5
Brain = experiment: Drug uptake in po dosed DIO-F344/Jcl rat brain; assay type: ADME, organism-based; conditions: in vivo
[22] = biological target: T1, Melanin-concentrating hormone receptor 1; experiment: Displacement of [125I]-MCH(4 to 19) from human MCHR1 expressed in CHO cell membranes after 1 hr by liquid scintillation counting
Outline: (§6)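 Membranes from CHO cells stably expressing human or rat MCHR1, prepared by homogenization and 100,000×g centrifugation, in 20 mM Tris-HCl pH 7.5 with 5 mM EDTA and protease inhibitors. Incubated with test compound and [125I]-MCH(4–19) for 1 h at room temperature. Filtered on PEI-treated GF/C filters and counted by scintillation. Nonspecific binding defined with cold MCH(1–19). IC50 from duplicate experiment.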

[23] = biological target: Melanin-concentrating hormone receptor 1 (Rattus norvegicus, UniProt P97639); experiment: Displacement of [125I]-MCH(4-19) from rat MCHR1 expressed in CHO cell membranes after 1 hr by liquid scintillation counting; outline: as §6
CYP3A4 = CYP3A4 (Homo sapiens, UniProt P08684); experiment: Time dependent inhibition of CYP3A4 in human liver microsomes assessed as conversion of testosterone to 6beta-hydroxytestosterone by measuring remaining activity at 30 uM by UPLC analysis in presence of NADPH generating system; assay type: ADME; conditions: read-out: Activity
Outline: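 Single-point assay: test compound at 30 µM preincubated with human liver microsomes at 37 °C in phosphate buffer pH 7.4 with an NADPH-generating system. Residual CYP3A4 activity then measured as testosterone 6β-hydroxylation by UPLC. Percent remaining = activity with preincubation (% of DMSO control) over activity without preincubation; n = 2.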

T1 sequence (Q99705 whole entry): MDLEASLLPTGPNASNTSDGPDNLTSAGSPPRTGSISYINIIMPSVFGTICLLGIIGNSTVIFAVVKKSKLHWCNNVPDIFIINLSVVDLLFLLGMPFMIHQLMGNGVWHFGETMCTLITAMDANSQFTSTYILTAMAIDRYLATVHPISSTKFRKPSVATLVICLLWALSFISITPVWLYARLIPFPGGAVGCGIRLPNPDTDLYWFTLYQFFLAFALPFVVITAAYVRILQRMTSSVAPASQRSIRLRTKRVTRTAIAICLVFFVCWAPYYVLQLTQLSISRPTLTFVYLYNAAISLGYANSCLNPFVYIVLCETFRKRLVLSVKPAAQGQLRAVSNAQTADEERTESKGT
Sequence of CYP3A4 (P08684 whole entry): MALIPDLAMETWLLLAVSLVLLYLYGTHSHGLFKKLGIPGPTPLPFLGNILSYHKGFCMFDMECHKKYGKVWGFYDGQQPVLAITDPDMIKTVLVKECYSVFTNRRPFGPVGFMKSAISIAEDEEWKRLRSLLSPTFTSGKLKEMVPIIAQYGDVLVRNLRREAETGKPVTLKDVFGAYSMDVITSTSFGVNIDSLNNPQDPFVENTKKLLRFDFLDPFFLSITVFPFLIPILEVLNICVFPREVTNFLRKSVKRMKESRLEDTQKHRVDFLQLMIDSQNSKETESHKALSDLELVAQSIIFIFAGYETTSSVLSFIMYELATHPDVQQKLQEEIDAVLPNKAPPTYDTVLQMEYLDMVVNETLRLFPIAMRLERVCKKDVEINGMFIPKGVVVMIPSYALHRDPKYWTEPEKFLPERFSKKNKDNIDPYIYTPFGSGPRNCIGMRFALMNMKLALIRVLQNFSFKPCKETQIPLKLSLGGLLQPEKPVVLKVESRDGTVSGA
Sequence of Melanin-concentrating hormone receptor 1 (Rattus norvegicus, UniProt P97639) (P97639 whole entry): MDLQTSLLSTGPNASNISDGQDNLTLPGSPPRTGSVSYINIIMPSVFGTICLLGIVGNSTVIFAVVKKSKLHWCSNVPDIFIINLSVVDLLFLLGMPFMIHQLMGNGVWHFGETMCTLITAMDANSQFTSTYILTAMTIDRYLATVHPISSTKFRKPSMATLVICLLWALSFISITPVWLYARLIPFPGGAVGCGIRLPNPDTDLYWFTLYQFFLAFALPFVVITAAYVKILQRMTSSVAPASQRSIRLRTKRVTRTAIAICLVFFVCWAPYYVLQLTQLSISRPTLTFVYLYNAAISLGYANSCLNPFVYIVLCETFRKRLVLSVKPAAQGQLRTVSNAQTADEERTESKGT

For `Cn1c(C2CC2)nc2ccc(-n3ccc(OCc4ccc(Cl)s4)cc3=O)cc21`, the bioavailability [1] was 23%, the IC50 [2] was 24 nM and the clearance [3] was 7.5 mL/min/kg. The Vd [4] was 0.92 L/kg, the Cmax [5] was 165 ng/mL and the Tmax [6] was 1 h. The AUC(0-t) at 8 h [7] was 515 ng·h/mL, the Activity (Rattus norvegicus [8]) was 11.6% and the Activity (Rattus norvegicus [9]) was 36.5%. The Activity (Rattus norvegicus [10]) was “Dose-dependent effect”, the Activity (Rattus norvegicus [11]) was 2.2% and the Activity (Rattus norvegicus [12]) was 4.1%. The Activity (Rattus norvegicus [13]) was 11.6%, the Activity (Rattus norvegicus [14]) was 20.9% and the solubility [15] was 2.3 µg/mL (≈ 5.58 µM). For the same compound, the “Cp(f)” value (Plasma) was 15.8 nM, the fraction unbound [16] was 0.02 and the concentration (Rattus norvegicus [17]) was 790 nM. The Kp [18] was 0.5, the Activity (Mus musculus [19]) was “inactive” and the Activity (Mus musculus [20]) was “Dose-dependent effect”. For the same compound, the Activity (Mus musculus [21]) was “Dose-dependent effect”, the Drug uptake (Brain) was “Active” and the IC50 [22] was 19 nM. It also gave an IC50 [23] of 11 nM and an activity at 30 µM (CYP3A4) of 83%.
